Data taken from ChEMBL document CHEMBL4616673 (J Med Chem, 2020).

Tests used:
K562 = assay: Antiproliferative activity against human K562 cells assessed as reduction in cell viability measured after 48 hrs by MTT assay; type: functional, cell-based; details: Homo sapiens, K562, 48 h
NAMALVA = assay: Antiproliferative activity against human NAMALWA cells assessed as reduction in cell viability measured after 48 hrs by MTT assay; type: functional, cell-based; details: Homo sapiens, NAMALVA, 48 h
Raji [1] = assay: Induction of apoptosis in human Raji cells assessed as early apoptotic cells at 0.031 uM measured after 48 hrs by Annexin V-FITC staining based flow cytometry (reference value: 1 %); type: functional
Raji [2] = assay: Induction of apoptosis in human Raji cells assessed as late apoptotic cells at 0.031 uM measured after 48 hrs by Annexin V-FITC staining based flow cytometry (reference value: 0.7 %); type: functional
Raji [3] = assay: Induction of apoptosis in human Raji cells assessed as necrotic cells at 0.031 uM measured after 48 hrs by Annexin V-FITC staining based flow cytometry (reference value: 0.21 %); type: functional
Raji [4] = assay: Induction of apoptosis in human Raji cells assessed as live cells at 0.125 uM measured after 48 hrs by Annexin V-FITC staining based flow cytometry (reference value: 98.09 %); type: functional
Raji [5] = assay: Induction of apoptosis in human Raji cells assessed as early apoptotic cells at 0.125 uM measured after 48 hrs by Annexin V-FITC staining based flow cytometry (reference value: 1 %); type: functional
Raji [6] = assay: Induction of apoptosis in human Raji cells assessed as late apoptotic cells at 0.125 uM measured after 48 hrs by Annexin V-FITC staining based flow cytometry (reference value: 0.7 %); type: functional
[7] = Stability of the compound in pH 1 to 7.4 buffer assessed as decrease in compound concentration at 0.01 mg/ml measured up to 24 hrs by LC-MS analysis; type: physicochemical; details: read-out: Drug degradation
Procedure, shortened: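 Compound at 0.01 mg/mL final in buffer containing 10% acetonitrile at pH 1.0, 4.5, 6.6, 7.4 or 9.0. Held at 37 °C, sampled at 0, 2, 4, 6, 8, 10, 12 and 24 h. Remaining compound by LC-MS.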

Raji [8] = assay: Antitumor activity against human Raji cells xenografted in NOD-SCID nude mouse assessed as tumor growth inhibition at 40 mg/kg/day, po administered 6 days a week for 3 weeks relative to control; type: functional; details: read-out: TGI
Raji [9] = assay: Antitumor activity against human Raji cells xenografted in NOD-SCID nude mouse assessed as tumor growth inhibition at 80 mg/kg/day, po administered 6 days a week for 3 weeks relative to control; type: functional; details: read-out: TGI
[10] = Toxicity in NOD-SCID nude mouse xenografted with human Raji cells assessed as effect on body weight at 30 mg/kg/day, po administered 6 days a week for 3 weeks and measured every 3 days; type: organism-based; details: in vivo
Procedure, shortened: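 Mice, 6-7 weeks old, injected s.c. with 1×10^7 Raji cells in serum-free medium plus basement membrane matrix. At 100–200 mm3 tumours, randomised (n=6). Oral dosing 6 days/week for 3 weeks: 30 mg/kg/d free compound suspended in 5% NMP/95% PEG400, or 40 or 80 mg/kg/d nanocrystal. Body weight and tumour volume measured every 3 days.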

[11] = Acute toxicity in BALB/c mouse assessed as effect on blood TP level at 400 mg/kg, po measured on day 14; type: organism-based; details: in vivo
Procedure, shortened: (§1)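 BALB/c mice, female and male, 6-8 weeks old, given oral doses within 24 h, up to 400 mg/kg (free compound) or 800 mg/kg (nanocrystal formulation). Watched for body weight loss, diarrhea, anorexia, skin ulcer and toxic death. Serum biochemistry panel was run at the end of treatment.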

[12] = Acute toxicity in BALB/c mouse assessed as effect on blood ALB level at 400 mg/kg, po measured on day 14; type: organism-based; details: in vivo; procedure, shortened: as §1
[13] = Acute toxicity in BALB/c mouse assessed as effect on blood BILT level at 400 mg/kg, po measured on day 14; type: organism-based; details: in vivo; procedure, shortened: as §1
[14] = Acute toxicity in BALB/c mouse assessed as effect on blood CREA level at 400 mg/kg, po measured on day 14; type: organism-based; details: in vivo; procedure, shortened: as §1
[15] = Acute toxicity in BALB/c mouse assessed as effect on blood UA level at 400 mg/kg, po measured on day 14; type: organism-based; details: in vivo; procedure, shortened: as §1
[16] = Acute toxicity in BALB/c mouse assessed as effect on blood CHO1 level at 400 mg/kg, po measured on day 14; type: organism-based; details: in vivo; procedure, shortened: as §1
[17] = Acute toxicity in BALB/c mouse assessed as effect on blood TG level at 400 mg/kg, po measured on day 14; type: organism-based; details: in vivo; procedure, shortened: as §1
[18] = Acute toxicity in BALB/c mouse assessed as effect on blood CK level at 400 mg/kg, po measured on day 14; type: organism-based; details: in vivo; procedure, shortened: as §1
[19] = Acute toxicity in BALB/c mouse assessed as effect on blood HDL level at 400 mg/kg, po measured on day 14; type: organism-based; details: in vivo; procedure, shortened: as §1
[20] = Acute toxicity in BALB/c mouse assessed as effect on blood ALT level at 800 mg/kg, po measured on day 14; type: organism-based; details: in vivo; procedure, shortened: as §1
[21] = Acute toxicity in BALB/c mouse assessed as effect on blood TP level at 800 mg/kg, po measured on day 14; type: organism-based; details: in vivo; procedure, shortened: as §1
[22] = Acute toxicity in BALB/c mouse assessed as effect on blood GLU level at 800 mg/kg, po measured on day 14; type: organism-based; details: in vivo; procedure, shortened: as §1
[23] = Acute toxicity in BALB/c mouse assessed as effect on blood CREA level at 800 mg/kg, po measured on day 14; type: organism-based; details: in vivo; procedure, shortened: as §1
[24] = Acute toxicity in BALB/c mouse assessed as effect on blood CHO1 level at 800 mg/kg, po measured on day 14; type: organism-based; details: in vivo; procedure, shortened: as §1
[25] = Acute toxicity in BALB/c mouse assessed as effect on blood TG level at 800 mg/kg, po measured on day 14; type: organism-based; details: in vivo; procedure, shortened: as §1
[26] = Acute toxicity in BALB/c mouse assessed as effect on blood HDL level at 800 mg/kg, po measured on day 14; type: organism-based; details: in vivo; procedure, shortened: as §1
[27] = Acute toxicity in BALB/c mouse assessed as effect on lung at 400 mg/kg, po measured on day 14 by H and E staining based light microscopic analysis; type: organism-based; details: in vivo
Procedure, shortened: (§2)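 Female and male BALB/c mice, 6-8 weeks old, dosed orally within 24 h at up to 400 mg/kg (free compound) or 800 mg/kg (nanocrystal). At the end of treatment, heart, liver, spleen, lung and kidney were sectioned, stained with H&E and imaged by light microscopy.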

[28] = Acute toxicity in BALB/c mouse assessed as effect on heart at 800 mg/kg, po measured on day 14 by H and E staining based light microscopic analysis; type: organism-based; details: in vivo; procedure, shortened: as §2
[29] = Acute toxicity in BALB/c mouse assessed as effect on lung at 800 mg/kg, po measured on day 14 by H and E staining based light microscopic analysis; type: organism-based; details: in vivo; procedure, shortened: as §2

For O=C1c2ccccc2C(=O)c2c1nnn2-c1cc(F)c(-c2ccccc2F)c(F)c1, the IC50 (K562) was 110 nM, the IC50 (NAMALVA) was 990 nM and the Activity (Raji [1]) was 3.09%. For the same compound, the Activity (Raji [2]) was 3.4%, the Activity (Raji [3]) was 0.37% and the Activity (Raji [4]) was 89.46%. For the same compound, the Activity (Raji [5]) was 4.1%, the Activity (Raji [6]) was 6.04% and the degraded at 24 h, 0.01 mg/ml [7] was 1.6 to 9%. The inhibition in vivo at 40 mg/kg/day (Raji [8]) was 52%, the inhibition in vivo at 80 mg/kg/day (Raji [9]) was 68% and the Activity [10] was “Non-Toxic”. The Activity [11] was “Non-Toxic”, the Activity [12] was “Non-Toxic” and the Activity [13] was “Non-Toxic”. For the same compound, the Activity [14] was “Non-Toxic”, the Activity [15] was “Non-Toxic” and the Activity [16] was “Non-Toxic”. For the same compound, the Activity [17] was “Non-Toxic”, the Activity [18] was “Non-Toxic” and the Activity [19] was “Non-Toxic”. The Activity [20] was “Non-Toxic”, the Activity [21] was “Non-Toxic” and the Activity [22] was “Non-Toxic”. The Activity [23] was “Non-Toxic”, the Activity [24] was “Non-Toxic” and the Activity [25] was “Non-Toxic”. The Activity [26] was “Non-Toxic”, the Activity [27] was “Non-Toxic” and the Activity [28] was “Non-Toxic”. For the same compound, the Activity [29] was “Non-Toxic”.
